Test results from ChEMBL document CHEMBL3612019, “Revisiting 1,3,4-Oxadiazol-2-ones: Utilization in the Development of ABHD6 Inhibitors” (Bioorg Med Chem, 2015).
Calls of active or inactive are those of the source. No cut-off for these calls is given here.

Columns and labels:
[1] = biological target: T1, Fatty-acid amide hydrolase 1 (Homo sapiens) (UniProt O00519); experiment: Inhibition of human FAAH expressed in COS7 cell membranes at 10 uM pre-incubated for 10 mins before [3H]-AEA substrate addition by liquid scintillation counting; details: COS-7
T1 sequence (whole entry): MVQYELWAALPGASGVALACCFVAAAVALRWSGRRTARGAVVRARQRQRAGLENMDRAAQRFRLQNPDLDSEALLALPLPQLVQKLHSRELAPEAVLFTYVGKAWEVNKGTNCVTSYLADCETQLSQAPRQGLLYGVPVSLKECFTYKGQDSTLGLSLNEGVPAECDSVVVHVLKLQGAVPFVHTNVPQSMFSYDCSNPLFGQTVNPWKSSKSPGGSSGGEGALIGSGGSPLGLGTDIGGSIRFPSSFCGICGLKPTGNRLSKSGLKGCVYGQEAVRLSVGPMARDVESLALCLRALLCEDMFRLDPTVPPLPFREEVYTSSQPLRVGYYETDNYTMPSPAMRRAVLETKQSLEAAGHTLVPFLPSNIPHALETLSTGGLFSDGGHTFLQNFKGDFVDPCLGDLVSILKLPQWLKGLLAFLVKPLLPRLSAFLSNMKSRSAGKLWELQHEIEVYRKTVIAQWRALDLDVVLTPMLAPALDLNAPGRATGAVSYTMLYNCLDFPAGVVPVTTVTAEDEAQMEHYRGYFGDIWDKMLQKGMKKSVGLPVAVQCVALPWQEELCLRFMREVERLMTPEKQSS

Monoglyceride lipase = biological target: T2, Monoglyceride lipase (Homo sapiens, UniProt Q99685); experiment: Inhibition of human MAGL expressed in HEK293 cells pre-incubated for 10 mins before 2-AG substrate addition by HPLC method; format: cell-based
T2 sequence (Q99685 whole entry): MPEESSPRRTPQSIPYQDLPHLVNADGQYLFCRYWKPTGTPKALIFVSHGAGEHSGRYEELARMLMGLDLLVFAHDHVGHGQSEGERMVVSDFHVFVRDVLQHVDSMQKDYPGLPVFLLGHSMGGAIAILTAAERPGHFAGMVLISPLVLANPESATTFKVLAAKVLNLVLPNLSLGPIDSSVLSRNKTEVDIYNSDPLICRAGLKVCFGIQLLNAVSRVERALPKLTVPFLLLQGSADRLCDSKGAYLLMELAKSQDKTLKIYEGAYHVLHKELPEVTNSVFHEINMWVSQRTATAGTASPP
Outline: (§1)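 Lysates of hMAGL-overexpressing HEK293 cells in 50 mM Tris–HCl pH 7.4 with 1 mM EDTA. After a 10 min preincubation with inhibitor or DMSO, 2-AG was added (final 50 µM) and incubated 10 min at 37 °C. The reaction was stopped and samples centrifuged. Arachidonic acid formation and 2-AG depletion were measured by HPLC. Replicates as for the FAAH assay.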

[2] = biological target: T3, Monoacylglycerol lipase ABHD6 (Homo sapiens, UniProt Q9BV23); experiment: Inhibition of human ABHD6 expressed in HEK293 cells assessed as reduction in glycerol production from 1-AG hydrolysis pre-incubated for 30 mins before 1-AG substrate addition and measured 90 mins post substrate addition by fluorescence method; format: cell-based
T3 sequence (Q9BV23 whole entry): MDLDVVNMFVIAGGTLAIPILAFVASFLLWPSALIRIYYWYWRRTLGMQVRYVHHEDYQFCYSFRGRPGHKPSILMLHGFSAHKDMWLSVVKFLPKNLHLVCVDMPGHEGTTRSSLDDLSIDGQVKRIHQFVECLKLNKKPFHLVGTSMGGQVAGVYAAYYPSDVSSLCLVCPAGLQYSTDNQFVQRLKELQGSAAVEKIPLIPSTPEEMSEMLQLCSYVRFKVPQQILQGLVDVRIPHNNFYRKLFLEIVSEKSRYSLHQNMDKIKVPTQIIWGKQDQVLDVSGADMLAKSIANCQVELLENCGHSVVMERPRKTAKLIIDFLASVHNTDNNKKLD
Outline: (§2)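 hABHD6-HEK293 lysates pretreated 30 min with DMSO or inhibitor, then given 1-AG (12.5 µM final). Glycerol release was followed kinetically by fluorescence (emission 590 nm). Blanks without lysate were subtracted. IC50 was taken at the 90 min time point by nonlinear fitting of dose–response curves.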

[3] = biological target: T4, Lysophosphatidylserine lipase ABHD12 (Homo sapiens) (UniProt Q8N2K0); experiment: Inhibition of human ABHD12 expressed in HEK293 cells assessed as remaining enzyme activity at 1 uM pre-incubated for 10 mins before 2-AG substrate addition by HPLC method; format: cell-based
T4 sequence (whole entry): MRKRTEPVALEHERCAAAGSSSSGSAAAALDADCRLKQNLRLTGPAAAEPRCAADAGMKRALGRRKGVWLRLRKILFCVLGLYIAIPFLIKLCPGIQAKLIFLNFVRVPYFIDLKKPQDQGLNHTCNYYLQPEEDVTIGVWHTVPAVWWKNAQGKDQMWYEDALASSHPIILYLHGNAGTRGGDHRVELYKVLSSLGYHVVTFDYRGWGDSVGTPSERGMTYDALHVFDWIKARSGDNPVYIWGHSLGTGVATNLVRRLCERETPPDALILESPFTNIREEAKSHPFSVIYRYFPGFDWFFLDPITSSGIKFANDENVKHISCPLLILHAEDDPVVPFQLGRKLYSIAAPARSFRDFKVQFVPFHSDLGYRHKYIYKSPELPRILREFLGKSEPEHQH

[4] = biological target: T5, Monoglyceride lipase (Homo sapiens) (UniProt Q99685); experiment: Inhibition of human MAGL expressed in HEK293 cells at 10 uM pre-incubated for 10 mins before 2-AG substrate addition by HPLC method; format: cell-based; outline: as §1
T5 sequence (whole entry): T2 sequence (Q99685 whole entry)

[5] = biological target: T6, Monoacylglycerol lipase ABHD6 (Homo sapiens) (UniProt Q9BV23); experiment: Inhibition of human ABHD6 expressed in HEK293 cells assessed as remaining enzyme activity by measuring reduction in glycerol production from 1-AG hydrolysis at 1 uM pre-incubated for 30 mins before 1-AG substrate addition and measured 90 mins post substrate addition by fluorescence method; format: cell-based; outline: as §2
T6 sequence (whole entry): T3 sequence (Q9BV23 whole entry)

[6] = biological target: T7, Fatty-acid amide hydrolase 1 (Homo sapiens, UniProt O00519); experiment: Inhibition of human FAAH expressed in COS7 cell membranes pre-incubated for 10 mins before [3H]-AEA substrate addition by liquid scintillation counting; set-up: species or system COS-7
T7 sequence (O00519 whole entry): T1 sequence (whole entry)

[7] = biological target: Cannabinoid receptor 1 (Rattus norvegicus) (UniProt P20272); details: Cerebellum, Membrane, 1 uM
[8] = biological target: T3, Monoacylglycerol lipase ABHD6; experiment: Inhibition of human ABHD6 expressed in HEK293 cells at 1 uM pre-incubated for 10 mins before 2-AG substrate addition followed by rapid 40 fold compound dilution measured after 10 mins by HPLC method; format: cell-based
[9] = biological target: T3, Monoacylglycerol lipase ABHD6; experiment: Inhibition of human ABHD6 expressed in HEK293 cells at 1 uM pre-incubated for 10 mins before 2-AG substrate addition followed by rapid 40 fold compound dilution measured after 30 mins by HPLC method; format: cell-based
[10] = biological target: T3, Monoacylglycerol lipase ABHD6; experiment: Inhibition of human ABHD6 expressed in HEK293 cells at 1 uM pre-incubated for 10 mins before 2-AG substrate addition followed by rapid 40 fold compound dilution measured after 60 mins by HPLC method; format: cell-based
[11] = biological target: T3, Monoacylglycerol lipase ABHD6; experiment: Inhibition of human ABHD6 expressed in HEK293 cells at 1 uM pre-incubated for 10 mins before 2-AG substrate addition followed by rapid 40 fold compound dilution measured after 90 mins by HPLC method; format: cell-based

Cannabinoid receptor 1 (Rattus norvegicus), sequence (P20272 whole entry): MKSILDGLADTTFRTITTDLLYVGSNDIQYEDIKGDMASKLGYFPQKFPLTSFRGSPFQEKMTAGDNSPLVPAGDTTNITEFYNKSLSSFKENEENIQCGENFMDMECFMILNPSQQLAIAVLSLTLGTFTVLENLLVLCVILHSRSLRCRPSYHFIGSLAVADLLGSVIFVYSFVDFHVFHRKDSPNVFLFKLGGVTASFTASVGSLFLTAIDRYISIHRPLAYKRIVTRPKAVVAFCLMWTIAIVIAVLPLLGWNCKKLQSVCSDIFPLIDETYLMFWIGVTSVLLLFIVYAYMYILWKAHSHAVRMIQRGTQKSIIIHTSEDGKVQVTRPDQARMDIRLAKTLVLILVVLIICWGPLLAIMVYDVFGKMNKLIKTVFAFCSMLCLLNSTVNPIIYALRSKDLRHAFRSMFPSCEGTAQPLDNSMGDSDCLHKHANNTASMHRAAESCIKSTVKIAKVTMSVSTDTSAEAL

O=c1oc(Oc2ccccc2)nn1Cc1cccc([N+](=O)[O-])c1
inhibition [1]: 38%
IC50 (Monoglyceride lipase; read-out: IC50): 3310 nM
IC50 (Monoglyceride lipase; read-out: pIC50 (converted)): 3240 nM
IC50 [2]: 130 nM
inhibition [3]: inactive

COc1nn(Cc2ccccc2)c(=O)o1
inhibition [1]: inactive
inhibition [4]: inactive
Activity [5]: 61%

COc1nn(Cc2cccc(OCc3ccccc3)c2)c(=O)o1
IC50 ([6]; read-out: IC50): 1510 nM
IC50 ([6]; read-out: pIC50 (converted)): 1510 nM
IC50 (Monoglyceride lipase; read-out: IC50): 3230 nM
Activity [5]: 53%
inhibition [3]: inactive

COc1nn(Cc2ccc([N+](=O)[O-])cc2)c(=O)o1
inhibition [1]: 18%
inhibition [4]: 36%
inhibition [5]: inactive
inhibition [3]: inactive

COc1nn(Cc2ccc(CC(C)C)cc2)c(=O)o1
inhibition [5]: inactive

COc1nn(Cc2ccccc2NC(=O)c2ccccc2)c(=O)o1
inhibition [1]: inactive
inhibition [4]: inactive
inhibition [5]: inactive
inhibition [3]: inactive

COC(=O)c1ccc(Cn2nc(OC)oc2=O)cc1
IC50 ([6]; read-out: IC50): 6760 nM
IC50 ([6]; read-out: pIC50 (converted)): 6760 nM
inhibition [4]: 15%
inhibition [5]: inactive
inhibition [3]: inactive

COc1nn(Cc2cccc(NC(=O)c3ccccc3)c2)c(=O)o1
inhibition [1]: inactive
inhibition [4]: 48%
Activity [5]: 79%
inhibition [3]: inactive

COc1nn(Cc2cccc(Oc3ccccc3)c2)c(=O)o1
Activity [5]: 70%

COc1nn(Cc2ccc(OCc3ccccc3)cc2)c(=O)o1
IC50 ([6]; read-out: IC50): 410 nM
IC50 ([6]; read-out: pIC50 (converted)): 407 nM
IC50 (Monoglyceride lipase; read-out: IC50): 520 nM
inhibition [5]: inactive
inhibition [3]: inactive

COc1nn(Cc2ccccc2NC(C)=O)c(=O)o1
inhibition [1]: 11%
inhibition [4]: 3%
inhibition [5]: inactive
inhibition [3]: inactive

COc1nn(Cc2ccc(N)cc2)c(=O)o1
inhibition [1]: 34%
inhibition [4]: 23%
inhibition [5]: inactive
inhibition [3]: inactive

COc1nn(Cc2ccccc2N)c(=O)o1
inhibition [1]: 8%
inhibition [4]: 4%
inhibition [5]: inactive
inhibition [3]: inactive

COc1nn(Cc2ccc(NC(C)=O)cc2)c(=O)o1
inhibition [1]: 37%
inhibition [4]: 16%
inhibition [5]: inactive
inhibition [3]: inactive

COc1nn([C@@H](C)c2ccc(CC(C)C)cc2)c(=O)o1
inhibition [5]: inactive

COc1nn(Cc2ccccc2[N+](=O)[O-])c(=O)o1
inhibition [1]: 36%
inhibition [4]: 43%
Activity [5]: 57%
inhibition [3]: inactive

COc1nn(Cc2ccc(Oc3ccccc3)cc2)c(=O)o1
pIC50 (Monoglyceride lipase; hek293): 6.4
Activity [5]: 77%

COc1nn(Cc2ccccc2-c2ccccc2)c(=O)o1
inhibition [1]: 23%
inhibition [4]: 8%
inhibition [5]: inactive
inhibition [3]: inactive

Cc1c(C(=O)NN2CCCCC2)nn(-c2ccc(Cl)cc2Cl)c1-c1ccc(I)cc1
inhibition [7]: 38%

COc1nn(Cc2ccccc2Oc2ccccc2)c(=O)o1
inhibition [4]: inactive
Activity [5]: 60%

O=C(N1CCC(=C2c3ccc(Cl)cc3CCc3cccnc32)CC1)n1cncn1
IC50 ([6]; cos-7, read-out: IC50): 7240 nM
IC50 (Monoglyceride lipase; hek293, read-out: IC50): 46 nM
IC50 ([2]; hek293): 1780 nM

COc1nn(Cc2cccc(C#N)c2)c(=O)o1
inhibition [1]: inactive
inhibition [4]: 23%
Activity [5]: 63%
inhibition [3]: inactive

COc1nn(Cc2ccc(-c3ccccc3)cc2)c(=O)o1
inhibition [5]: inactive

COc1nn(Cc2cccc(NC(C)=O)c2)c(=O)o1
inhibition [1]: inactive
inhibition [4]: 12%
inhibition [5]: inactive
inhibition [3]: inactive

COc1nn(Cc2cccc(-c3ccccc3)c2)c(=O)o1
inhibition [5]: inactive

COC(=O)c1cccc(Cn2nc(OC)oc2=O)c1
inhibition [1]: 20%
inhibition [4]: 7%
IC50 [2]: 450 nM
inhibition [3]: inactive

CCOc1nn(Cc2cccc(N)c2)c(=O)o1
inhibition [1]: 10%
inhibition [4]: 15%
inhibition [5]: inactive
inhibition [3]: inactive

COc1nn(Cc2cccc(C(F)(F)F)c2)c(=O)o1
inhibition [1]: 12%
inhibition [4]: 48%
IC50 [2]: 870 nM
inhibition [3]: inactive

COc1nn(Cc2ccc(C#N)cc2)c(=O)o1
inhibition [1]: inactive
inhibition [4]: 25%
inhibition [5]: inactive
inhibition [3]: inactive

COc1nn(Cc2cccc(Cl)c2)c(=O)o1
inhibition [1]: 37%
inhibition [4]: 43%
Activity [5]: 52%
inhibition [3]: inactive

COc1cccc(Cn2nc(OC)oc2=O)c1
inhibition [1]: inactive
inhibition [4]: 6%
Activity [5]: 70%
inhibition [3]: inactive

COc1nn(Cc2ccc(NC(=O)c3ccccc3)cc2)c(=O)o1
IC50 ([6]; read-out: IC50): 620 nM
IC50 ([6]; read-out: pIC50 (converted)): 617 nM
IC50 (Monoglyceride lipase; read-out: IC50): 560 nM
Activity [5]: 88%
inhibition [3]: inactive

COc1nn(Cc2cccc([N+](=O)[O-])c2)c(=O)o1
inhibition [1]: 7%
inhibition [4]: 32%
Activity [5]: 65%
inhibition [3]: inactive

COc1nn(Cc2cccc3ccccc23)c(=O)o1
inhibition [1]: 35%
inhibition [4]: 11%
Activity [5]: 64%
inhibition [3]: inactive

CN(C(=O)Oc1nsnc1N1CCOCC1)C1CCCCCCC1
inhibition [1]: 18%
inhibition [4]: inactive
pIC50 ([2]; hek293): 7.36
IC50 [8]: 91.2 nM
IC50 [9]: 87.1 nM
IC50 [10]: 87.1 nM
IC50 [11]: 93.3 nM

COc1nn(Cc2ccc3ccccc3c2)c(=O)o1
IC50 ([6]; read-out: IC50): 3980 nM
IC50 ([6]; read-out: pIC50 (converted)): 3980 nM
inhibition [4]: inactive
inhibition [5]: inactive
inhibition [3]: inactive
